ChEMBL document CHEMBL1157589, “Antifungal 3,5-disubstituted furanones: From 5-acyloxymethyl to 5-alkylidene derivatives” (Bioorg Med Chem, 2010)
pIC50: −log10 of the molar value. In brackets after ≈: the same amount, converted by molar mass.

Tests used:
Lichtheimia corymbifera [1] = test: Antifungal activity against Absidia corymbifera 272 after 48 hrs by microdilution method; assay type: functional; conditions: Lichtheimia corymbifera, 272, 48 h
Method in brief: (§1)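 Filamentous strains held on Sabouraud dextrose agar. NCCLS M27-A broth microdilution in RPMI 1640 with L-glutamine and 0.165 M MOPS, pH 7.0. DMSO diluent ≤2% final; twofold dilutions 500–0.48. Inoculum 5 × 10³ ± 0.2 cfu mL⁻¹ final.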

Nakaseomyces glabratus [2] = test: Antifungal activity against Candida glabrata 20/I after 24 hrs by microdilution method; assay type: functional
Method in brief: (§2)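 Yeasts held on Sabouraud dextrose agar. MIC by NCCLS M27-A broth microdilution in RPMI 1640 with L-glutamine, buffered with 0.165 M MOPS to pH 7.0. Compounds in DMSO (≤2% final), twofold dilutions 500–0.48. Final inoculum 5 × 10³ ± 0.2 cfu mL⁻¹. Incubated at 35 °C; absorbance at 540 nm read at 24 and 48 h. MIC is 80% growth inhibition versus control; run twice in duplicate.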

Candida albicans [3] = test: Antifungal activity against Candida albicans ATCC 44859 after 48 hrs by microdilution method; assay type: functional; conditions: ATCC 44859, 48 h; method in brief: as §2
Candida tropicalis [4] = test: Antifungal activity against Candida tropicalis 156 after 24 hrs by microdilution method; assay type: functional; conditions: Candida tropicalis, 156, 24 h; method in brief: as §2
Candida parapsilosis [5] = test: Antifungal activity against Candida parapsilosis ATCC 22019 after 24 hrs by microdilution method; assay type: functional; conditions: Lodderomyces parapsilosis, ATCC 22019, 24 h; method in brief: as §2
Trichosporon beigelii [6] = test: Antifungal activity against Trichosporon beigelii 1188 after 24 hrs by microdilution method; assay type: functional; conditions: Trichosporon beigelii, 1188, 24 h; method in brief: as §2
Nakaseomyces glabratus [7] = test: Antifungal activity against Candida glabrata 20/I after 48 hrs by microdilution method; assay type: functional; method in brief: as §2
HeLa S3 = test: Cytostatic activity against human HeLaS3 cells after 48 hrs by XTT assay; conditions: Homo sapiens, HeLa S3, 48 h; read-out: IC50
Clavispora lusitaniae [8] = test: Antifungal activity against Candida lusitaniae 2446/I after 24 hrs by microdilution method; assay type: functional; method in brief: as §2
Pichia kudriavzevii [9] = test: Antifungal activity against Candida krusei E28 after 48 hrs by microdilution method; assay type: functional; conditions: E28, 48 h; method in brief: as §2
Candida albicans [10] = test: Antifungal activity against Candida albicans ATCC 90028 after 24 hrs by microdilution method; assay type: functional; conditions: ATCC 90028, 24 h; method in brief: as §2
[11] = tested on: Trichophyton mentagrophytes; test: Antifungal activity against Trichophyton mentagrophytes 445 after 72 hrs by microdilution method; assay type: functional; conditions: Trichophyton mentagrophytes, 445, 72 h
Method in brief: (§3)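 Dermatophyte held on Sabouraud dextrose agar. M27-A microdilution in MOPS-buffered (0.165 M, pH 7.0) RPMI 1640 with L-glutamine. DMSO ≤2% final; twofold dilutions 500–0.48. Inoculum 5 × 10³ ± 0.2 cfu mL⁻¹ final. Incubated at 35 °C; MIC read visually at 72 and 120 h as 80% inhibition of control growth; determined twice in duplicate.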

Aspergillus fumigatus [12] = test: Antifungal activity against Aspergillus fumigatus 231 after 24 hrs by microdilution method; assay type: functional; conditions: Aspergillus fumigatus, 231, 24 h; method in brief: as §1
Trichosporon beigelii [13] = test: Antifungal activity against Trichosporon beigelii 1188 after 48 hrs by microdilution method; assay type: functional; conditions: Trichosporon beigelii, 1188, 48 h; method in brief: as §2
Pichia kudriavzevii [14] = test: Antifungal activity against Candida krusei ATCC 6258 after 24 hrs by microdilution method; assay type: functional; conditions: ATCC 6258, 24 h; method in brief: as §2
Clavispora lusitaniae [15] = test: Antifungal activity against Candida lusitaniae 2446/I after 48 hrs by microdilution method; assay type: functional; method in brief: as §2
Candida parapsilosis [16] = test: Antifungal activity against Candida parapsilosis ATCC 22019 after 48 hrs by microdilution method; assay type: functional; conditions: Lodderomyces parapsilosis, ATCC 22019, 48 h; method in brief: as §2
Aspergillus fumigatus [17] = test: Antifungal activity against Aspergillus fumigatus 231 after 48 hrs by microdilution method; assay type: functional; conditions: Aspergillus fumigatus, 231, 48 h; method in brief: as §1
Candida tropicalis [18] = test: Antifungal activity against Candida tropicalis 156 after 48 hrs by microdilution method; assay type: functional; conditions: Candida tropicalis, 156, 48 h; method in brief: as §2
Pichia kudriavzevii [19] = test: Antifungal activity against Candida krusei E28 after 24 hrs by microdilution method; assay type: functional; conditions: E28, 24 h; method in brief: as §2
[20] = tested on: Trichophyton mentagrophytes; test: Antifungal activity against Trichophyton mentagrophytes 445 after 120 hrs by microdilution method; assay type: functional; conditions: Trichophyton mentagrophytes, 445, 120 h; method in brief: as §3
CCRF-CEM = test: Cytostatic activity against human CCRF-CEM cells after 72 hrs by XTT assay; assay type: functional, cell-based; conditions: Homo sapiens, CCRF-CEM, 72 h; read-out: IC50
Method in brief: (§4)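 Leukemia cells (L1210 ATCC CCL 219, CCRF-CEM ATCC CCL 119, HL-60 ATCC CCL 240) grown in 24-well plates in RPMI 1640 with fetal calf serum. Growth assessed 72 h after drug addition. Viability measured by XTT spectrophotometric assay; potency given as IC50.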

Candida albicans [21] = test: Antifungal activity against Candida albicans ATCC 90028 after 48 hrs by microdilution method; assay type: functional; conditions: ATCC 90028, 48 h; method in brief: as §2
Candida albicans [22] = test: Antifungal activity against Candida albicans ATCC 44859 after 24 hrs by microdilution method; assay type: functional; conditions: ATCC 44859, 24 h; method in brief: as §2
HL-60 = test: Cytostatic activity against human HL60 cells after 72 hrs by XTT assay; assay type: functional, cell-based; conditions: Homo sapiens, HL-60, 72 h; read-out: IC50; method in brief: as §4
Lichtheimia corymbifera [23] = test: Antifungal activity against Absidia corymbifera 272 after 24 hrs by microdilution method; assay type: functional; conditions: Lichtheimia corymbifera, 272, 24 h; method in brief: as §1
Pichia kudriavzevii [24] = test: Antifungal activity against Candida krusei ATCC 6258 after 48 hrs by microdilution method; assay type: functional; conditions: ATCC 6258, 48 h; method in brief: as §2

| MIC80 (Lichtheimia corymbifera [1]) [µM] | MIC80 (Nakaseomyces glabratus [2]) [µM] | MIC80 (Candida albicans [3]) [µM] | MIC80 (Candida tropicalis [4]) [µM] | MIC80 (Candida parapsilosis [5]) [µM] | MIC80 (Trichosporon beigelii [6]) [µM] | MIC80 (Nakaseomyces glabratus [7]) [µM] | MIC80 (Clavispora lusitaniae [8]) [µM] | MIC80 (Pichia kudriavzevii [9]) [µM] | MIC80 (Candida albicans [10]) [µM] | MIC80 [11] [µM] | MIC80 (Aspergillus fumigatus [12]) [µM] | MIC80 (Trichosporon beigelii [13]) [µM] | MIC80 (Pichia kudriavzevii [14]) [µM] | MIC80 (Clavispora lusitaniae [15]) [µM] | MIC80 (Candida parapsilosis [16]) [µM] | MIC80 (Aspergillus fumigatus [17]) [µM] | MIC80 (Candida tropicalis [18]) [µM] | MIC80 (Pichia kudriavzevii [19]) [µM] | MIC80 [20] [µM] | SMILES | also measured |
| --- | --- | --- | --- | --- | --- | --- | --- | --- | --- | --- | --- | --- | --- | --- | --- | --- | --- | --- | --- | --- | --- |
| 500 (≈ 173 µg/mL) | 1.95 (≈ 0.673 µg/mL) | 1.95 (≈ 0.673 µg/mL) | 7.81 (≈ 2.7 µg/mL) | 7.81 (≈ 2.7 µg/mL) | 7.81 (≈ 2.7 µg/mL) | 1.95 (≈ 0.673 µg/mL) | 3.9 (≈ 1.35 µg/mL) | 31.2 (≈ 10.8 µg/mL) | 1.95 (≈ 0.673 µg/mL) | 1.95 (≈ 0.673 µg/mL) | 1.95 (≈ 0.673 µg/mL) | 31.2 (≈ 10.8 µg/mL) | 7.81 (≈ 2.7 µg/mL) | 7.81 (≈ 2.7 µg/mL) | 31.2 (≈ 10.8 µg/mL) | 15.6 (≈ 5.39 µg/mL) | 15.6 (≈ 5.39 µg/mL) | 15.6 (≈ 5.39 µg/mL) | 3.9 (≈ 1.35 µg/mL) | O=C1OC(COc2ccccc2)C=C1c1ccc(Br)cc1 (stereo unspecified) | pIC50 (HeLa S3): 5.33; pIC50 (CCRF-CEM): 5.96; MIC80 (Candida albicans [21]): 7.81 µM (≈ 2.7 µg/mL); MIC80 (Candida albicans [22]): 0.97 µM (≈ 0.335 µg/mL); pIC50 (HL-60): 5.36; MIC80 (Lichtheimia corymbifera [23]): 125 µM (≈ 43.1 µg/mL); MIC80 (Pichia kudriavzevii [24]): 31.2 µM (≈ 10.8 µg/mL) |
| 62.5 (≈ 23.5 µg/mL) | 0.97 (≈ 0.364 µg/mL) | 1.95 (≈ 0.732 µg/mL) | 7.81 (≈ 2.93 µg/mL) | 7.81 (≈ 2.93 µg/mL) | 7.81 (≈ 2.93 µg/mL) | 1.95 (≈ 0.732 µg/mL) | 3.9 (≈ 1.46 µg/mL) | 15.6 (≈ 5.86 µg/mL) | 1.95 (≈ 0.732 µg/mL) | 1.95 (≈ 0.732 µg/mL) | 3.9 (≈ 1.46 µg/mL) | 15.6 (≈ 5.86 µg/mL) | 7.81 (≈ 2.93 µg/mL) | 7.81 (≈ 2.93 µg/mL) | 15.6 (≈ 5.86 µg/mL) | 7.81 (≈ 2.93 µg/mL) | 7.81 (≈ 2.93 µg/mL) | 7.81 (≈ 2.93 µg/mL) | 1.95 (≈ 0.732 µg/mL) | COc1ccc(OCC2C=C(c3ccc(Br)cc3)C(=O)O2)cc1 (stereo unspecified) | MIC80 (Candida albicans [21]): 7.81 µM (≈ 2.93 µg/mL); MIC80 (Candida albicans [22]): 0.97 µM (≈ 0.364 µg/mL); MIC80 (Lichtheimia corymbifera [23]): 31.2 µM (≈ 11.7 µg/mL); MIC80 (Pichia kudriavzevii [24]): 15.6 µM (≈ 5.86 µg/mL) |
|  |  |  |  |  |  |  |  |  |  |  |  |  |  |  |  |  |  |  |  | C[C@@H]1[C@H](O)[C@@H](C)/C=C/C=C/C=C/C=C/C=C/C=C/C=C/[C@H](O[C@@H]2O[C@H](C)[C@@H](O)[C@H](N)[C@@H]2O)C[C@@H]2O[C@](O)(C[C@@H](O)C[C@@H](O)[C@H](O)CC[C@@H](O)C[C@@H](O)CC(=O)O[C@H]1C)C[C@H](O)[C@H]2C(=O)O [AMPHOTERICIN B] | MIC95 (Lichtheimia corymbifera [1]): 2.16 µM (≈ 2 µg/mL); MIC95 (Nakaseomyces glabratus [2]): 0.03 µM (≈ 0.0277 µg/mL); MIC95 (Candida albicans [3]): 0.06 µM (≈ 0.0554 µg/mL); MIC95 (Candida tropicalis [4]): 0.09 µM (≈ 0.0832 µg/mL); MIC95 (Candida parapsilosis [5]): 0.03 µM (≈ 0.0277 µg/mL); MIC95 (Nakaseomyces glabratus [7]): 0.09 µM (≈ 0.0832 µg/mL); MIC95 (Clavispora lusitaniae [8]): 0.14 µM (≈ 0.129 µg/mL); MIC95 (Pichia kudriavzevii [9]): 0.18 µM (≈ 0.166 µg/mL); MIC95 (Candida albicans [10]): 0.07 µM (≈ 0.0647 µg/mL); MIC95 (Aspergillus fumigatus [12]): 0.18 µM (≈ 0.166 µg/mL); MIC95 (Trichosporon beigelii [13]): 1.8 µM (≈ 1.66 µg/mL); MIC95 (Pichia kudriavzevii [14]): 0.14 µM (≈ 0.129 µg/mL); MIC95 (Clavispora lusitaniae [15]): 0.27 µM (≈ 0.25 µg/mL); MIC95 (Candida parapsilosis [16]): 0.14 µM (≈ 0.129 µg/mL); MIC95 (Aspergillus fumigatus [17]): 0.23 µM (≈ 0.213 µg/mL); MIC95 (Candida tropicalis [18]): 0.11 µM (≈ 0.102 µg/mL); MIC95 (Pichia kudriavzevii [19]): 0.14 µM (≈ 0.129 µg/mL); MIC95 (Candida albicans [21]): 0.14 µM (≈ 0.129 µg/mL); MIC95 (Candida albicans [22]): 0.03 µM (≈ 0.0277 µg/mL); MIC95 (Pichia kudriavzevii [24]): 0.14 µM (≈ 0.129 µg/mL) |
